Reference: ChEMBL document CHEMBL3797168 (J Med Chem, 2016)
Activity calls are given as the source filed them.

What was measured:
[1] = biological target: Adenosine receptor A2a (Homo sapiens) (UniProt P29274); experiment: Displacement of [3H]2-[p-(2-carboxyethyl)phenyl-ethylamino]-5'-N-ethylcarboxamido-adenosine from human adenosine A2A receptor expressed in HEK293 cell membranes at 10 uM incubated for 60 mins by liquid scintillation counting analysis
Adenosine receptor A3 [2] = biological target: T1, Adenosine receptor A3 (Homo sapiens, UniProt P0DMS8); experiment: Displacement of [125I]N6-(4-amino-3-iodobenzyl)adenosine-5'-N-methyl-uronamide from human adenosine A3 receptor expressed in CHO cell membranes incubated for 60 mins by liquid scintillation counting analysis
T1 sequence (P0DMS8 whole entry): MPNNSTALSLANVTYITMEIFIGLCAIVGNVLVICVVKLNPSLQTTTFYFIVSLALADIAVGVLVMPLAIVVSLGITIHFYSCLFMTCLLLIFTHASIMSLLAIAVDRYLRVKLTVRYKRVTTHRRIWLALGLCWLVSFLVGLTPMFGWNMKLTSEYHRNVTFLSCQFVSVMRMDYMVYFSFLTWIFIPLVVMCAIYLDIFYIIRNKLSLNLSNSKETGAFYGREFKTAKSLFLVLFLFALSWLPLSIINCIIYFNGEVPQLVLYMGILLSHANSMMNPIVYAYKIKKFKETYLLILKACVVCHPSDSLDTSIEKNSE

[3] = biological target: T2, Adenosine receptor A1 (Homo sapiens) (UniProt P30542); experiment: Displacement of [3H]N6-R-phenylisopropyladenosine from human adenosine A1 receptor expressed in CHO cell membranes at 10 uM incubated for 60 mins by liquid scintillation counting analysis
T2 sequence (whole entry): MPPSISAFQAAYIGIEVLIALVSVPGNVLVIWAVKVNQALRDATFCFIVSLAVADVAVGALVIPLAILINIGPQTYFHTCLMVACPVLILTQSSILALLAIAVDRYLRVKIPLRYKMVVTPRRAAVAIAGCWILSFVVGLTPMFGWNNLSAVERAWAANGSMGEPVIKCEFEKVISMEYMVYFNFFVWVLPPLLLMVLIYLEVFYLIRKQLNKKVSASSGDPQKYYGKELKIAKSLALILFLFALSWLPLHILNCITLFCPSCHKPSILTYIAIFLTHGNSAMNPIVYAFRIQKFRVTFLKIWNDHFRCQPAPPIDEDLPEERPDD

Adenosine receptor A1 = biological target: T3, Adenosine receptor A1 (Homo sapiens, UniProt P30542); experiment: Displacement of [3H]N6-R-phenylisopropyladenosine from human adenosine A1 receptor expressed in CHO cell membranes incubated for 60 mins by liquid scintillation counting analysis
T3 sequence (P30542 whole entry): T2 sequence (whole entry)

Mus musculus [4] = experiment: Antineuropathic pain activity in mouse chronic constriction injury model assessed as protection against mechanoallodynia at 3 micromol/kg administered as oral gavage on day 7; assay type: functional, organism-based
How it was run: (§1)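 Mice underwent sciatic nerve ligation (Bennett method). On day 7, at peak pain, they were dosed by oral gavage at 3 µmol/kg, n=3. Vehicle was 10% DMSO in 0.5% methylcellulose, diluted from a 5 mM DMSO stock. Ipsilateral hind paw withdrawal threshold (g) was followed over time. Experimenters were blinded.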

Mus musculus [5] = experiment: Antineuropathic pain activity in mouse chronic constriction injury model assessed as protection against mechanoallodynia at 3 micromol/kg administered as oral gavage on day 7 measured at 1 hr; assay type: functional; how it was run: as §1
Mus musculus [6] = experiment: Antineuropathic pain activity in mouse chronic constriction injury model assessed as protection against mechanoallodynia at 3 micromol/kg administered as oral gavage on day 7 measured at 3 hrs; assay type: functional; how it was run: as §1
Adenosine receptor A3 [7] = biological target: T4, Adenosine receptor A3 (Mus musculus, UniProt Q61618); experiment: Displacement of [125I]N6-(4-amino-3-iodobenzyl)adenosine-5'-Nmethyluronamide from mouse adenosine A3 receptor expressed in HEK293 cell membranes incubated for 60 mins by liquid scintillation counting analysis
T4 sequence (Q61618 whole entry): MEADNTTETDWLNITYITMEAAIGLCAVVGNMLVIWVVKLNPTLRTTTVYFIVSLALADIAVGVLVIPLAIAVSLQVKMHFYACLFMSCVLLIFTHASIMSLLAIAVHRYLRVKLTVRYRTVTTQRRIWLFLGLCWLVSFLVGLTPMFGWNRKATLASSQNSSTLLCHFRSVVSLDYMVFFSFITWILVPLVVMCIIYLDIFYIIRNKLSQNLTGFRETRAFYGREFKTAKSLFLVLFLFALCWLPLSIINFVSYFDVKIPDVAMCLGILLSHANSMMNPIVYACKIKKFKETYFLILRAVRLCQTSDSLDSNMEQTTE

Mus musculus [8] = experiment: Antineuropathic pain activity in mouse chronic constriction injury model assessed as time duration showing protection against mechanoallodynia at 3 micromol/kg administered as oral gavage on day 7; assay type: functional; how it was run: as §1
Adenosine receptor A3 [9] = biological target: T1, Adenosine receptor A3; experiment: Agonist activity at recombinant human adenosine A3 receptor expressed in CHO cells assessed as inhibition of forskolin-stimulated cAMP accumulation preincubated for 30 mins followed by forsolkin addition measured after 15 mins by immunoassay; assay type: cell-based
[10] = biological target: Sodium-dependent dopamine transporter (Homo sapiens) (UniProt Q01959); experiment: Increase in [3H]methyl (1R,2S,3S)-3-(4-fluorophenyl)-8-methyl-8-azabicyclo[3.2.1]octane-2-carboxylate binding to recombinant human DAT expressed in HEK293 cells at 10 uM by PDSP assay; assay type: cell-based
Adenosine receptor A3 [11] = biological target: T4, Adenosine receptor A3; experiment: Agonist activity at mouse adenosine A3 receptor expressed in HEK293 cell membranes assessed as inhibition of forskolin-stimulated cAMP accumulation preincubated for 30 mins followed by forsolkin addition measured after 15 mins by immunoassay; assay type: functional, cell-based
[12] = biological target: Delta-type opioid receptor (Homo sapiens, UniProt P41143)
Delta-type opioid receptor, sequence (P41143 whole entry): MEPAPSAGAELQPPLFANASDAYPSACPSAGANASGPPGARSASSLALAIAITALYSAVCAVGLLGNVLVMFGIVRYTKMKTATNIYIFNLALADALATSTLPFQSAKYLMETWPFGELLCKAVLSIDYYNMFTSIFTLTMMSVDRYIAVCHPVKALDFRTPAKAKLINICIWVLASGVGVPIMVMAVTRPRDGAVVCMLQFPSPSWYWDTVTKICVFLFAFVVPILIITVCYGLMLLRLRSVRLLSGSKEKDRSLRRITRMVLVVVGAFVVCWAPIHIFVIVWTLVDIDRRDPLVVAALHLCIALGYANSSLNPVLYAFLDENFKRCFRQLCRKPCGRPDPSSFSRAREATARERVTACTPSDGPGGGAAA

Adenosine receptor A2a (Homo sapiens), sequence (P29274 whole entry): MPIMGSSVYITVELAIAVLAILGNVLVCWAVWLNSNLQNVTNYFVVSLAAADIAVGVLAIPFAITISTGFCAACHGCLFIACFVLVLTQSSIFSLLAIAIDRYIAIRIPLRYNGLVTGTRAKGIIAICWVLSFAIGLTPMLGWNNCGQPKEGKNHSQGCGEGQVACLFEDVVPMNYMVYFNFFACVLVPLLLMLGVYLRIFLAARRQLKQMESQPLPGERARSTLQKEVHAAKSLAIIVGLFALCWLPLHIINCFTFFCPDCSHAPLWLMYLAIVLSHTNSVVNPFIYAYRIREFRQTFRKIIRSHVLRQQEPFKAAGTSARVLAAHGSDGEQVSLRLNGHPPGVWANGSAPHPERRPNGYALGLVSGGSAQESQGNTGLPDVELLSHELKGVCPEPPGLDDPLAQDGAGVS
Sodium-dependent dopamine transporter (Homo sapiens), sequence (Q01959 whole entry): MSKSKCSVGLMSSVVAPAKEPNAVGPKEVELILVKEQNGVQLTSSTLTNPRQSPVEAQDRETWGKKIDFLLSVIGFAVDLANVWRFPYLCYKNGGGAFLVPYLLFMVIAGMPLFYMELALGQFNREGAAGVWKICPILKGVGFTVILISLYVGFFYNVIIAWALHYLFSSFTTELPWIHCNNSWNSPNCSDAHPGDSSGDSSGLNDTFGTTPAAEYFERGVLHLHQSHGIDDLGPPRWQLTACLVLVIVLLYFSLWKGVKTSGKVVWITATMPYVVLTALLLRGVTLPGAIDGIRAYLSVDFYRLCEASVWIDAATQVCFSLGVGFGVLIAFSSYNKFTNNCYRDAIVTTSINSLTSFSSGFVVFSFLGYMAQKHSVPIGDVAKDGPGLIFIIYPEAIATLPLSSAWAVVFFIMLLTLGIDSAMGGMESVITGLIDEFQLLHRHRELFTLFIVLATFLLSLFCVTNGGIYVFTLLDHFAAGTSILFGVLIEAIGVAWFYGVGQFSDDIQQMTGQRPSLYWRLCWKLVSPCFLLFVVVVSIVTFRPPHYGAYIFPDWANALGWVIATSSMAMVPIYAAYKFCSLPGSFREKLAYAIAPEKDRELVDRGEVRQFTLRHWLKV

CNC(=O)[C@@]12C[C@@H]1[C@@H](n1cnc3c(/C=C(\O)c4ccccc4Cl)nc(C#Cc4ccccc4Cl)nc31)[C@H](O)[C@@H]2O
inhibition [1]: 21% | Ki (Adenosine receptor A3 [2]): 515 nM | inhibition [3]: 28%

CNC(=O)[C@@]12C[C@@H]1[C@@H](n1cnc3c(C)nc(C#Cc4ccc(F)c(F)c4)nc31)[C@H](O)[C@@H]2O
Ki (Adenosine receptor A1): 5430 nM | inhibition [1]: 14% | Ki (Adenosine receptor A3 [2]): 98.5 nM

CNC(=O)[C@@]12C[C@@H]1[C@@H](n1cnc3c(/C=C(\O)c4ccccc4)nc(Cl)nc31)[C@H](O)[C@@H]2O
inhibition [1]: 24% | Ki (Adenosine receptor A3 [2]): 1140 nM | inhibition [3]: 30%

CNC(=O)[C@@]12C[C@@H]1[C@@H](n1cnc3c(NC)nc(C#Cc4ccccc4)nc31)[C@H](O)[C@@H]2O
Activity (Mus musculus [4]): Active

CNC(=O)[C@@]12C[C@@H]1[C@@H](n1cnc3cnc(NC)nc31)[C@H](O)[C@@H]2O
inhibition [1]: < 10% | Ki (Adenosine receptor A3 [2]): 604 nM | inhibition [3]: 17%

CNC(=O)[C@@]12C[C@@H]1[C@@H](n1cnc3c(NCc4cccc(Cl)c4)nc(C#Cc4ccc(F)c(F)c4)nc31)[C@H](O)[C@@H]2O
Activity (Mus musculus [5]): 100% | Activity (Mus musculus [6]): 23.7%

CNC(=O)[C@@]12C[C@@H]1[C@@H](n1cnc3cnc(C#Cc4ccc(Cl)s4)nc31)[C@H](O)[C@@H]2O
Ki (Adenosine receptor A3 [7]): 396 nM | inhibition [1]: 18% | Time (Mus musculus [8]): 5 h | Ki (Adenosine receptor A3 [2]): 60 nM | EC50 (Adenosine receptor A3 [9]): 26.9 nM | inhibition [3]: < 10%

CNC(=O)[C@@]12C[C@@H]1[C@@H](n1cnc3c(C)nc(C#Cc4ccccc4)nc31)[C@H](O)[C@@H]2O
Activity [10]: 200% | Activity (Mus musculus [4]): Active | inhibition [1]: 34% | inhibition [3]: 15%

CNC(=O)[C@@]12C[C@@H]1[C@@H](n1cnc3c(/C=C(\O)c4ccccc4)nc(C#Cc4ccccc4)nc31)[C@H](O)[C@@H]2O
Activity (Mus musculus [4]): Active | Ki (Adenosine receptor A3 [7]): 136 nM | inhibition [1]: 16% | Ki (Adenosine receptor A3 [2]): 78.5 nM | EC50 (Adenosine receptor A3 [11]): 4.86 nM | inhibition [3]: 16%

CNC(=O)[C@@]12C[C@@H]1[C@@H](n1cnc3cnc(C#Cc4ccc(F)c(F)c4)nc31)[C@H](O)[C@@H]2O
inhibition [1]: 12% | Ki (Adenosine receptor A3 [2]): 124 nM | inhibition [3]: 17%

CNC(=O)[C@@]12C[C@@H]1[C@@H](n1cnc3c(C)nc(C#Cc4ccc(Cl)s4)nc31)[C@H](O)[C@@H]2O
Ki [12]: 5800 nM | Activity (Mus musculus [4]): Active | Ki (Adenosine receptor A3 [7]): 722 nM | inhibition [1]: 12% | Ki (Adenosine receptor A3 [2]): 42.2 nM | EC50 (Adenosine receptor A3 [9]): 12.5 nM | inhibition [3]: < 10%

CNC(=O)[C@@]12C[C@@H]1[C@@H](n1cnc3c(/C=C(\O)c4ccc(C(C)(C)C)cc4)nc(C#Cc4ccc(C(C)(C)C)cc4)nc31)[C@H](O)[C@@H]2O
inhibition [1]: 19% | Ki (Adenosine receptor A3 [2]): 94.3 nM | inhibition [3]: 24%

CNC(=O)[C@@]12C[C@@H]1[C@@H](n1cnc3c(C)nc(C#Cc4cnccn4)nc31)[C@H](O)[C@@H]2O
inhibition [1]: 17% | inhibition [3]: 15%

CNC(=O)[C@@]12C[C@@H]1[C@@H](n1cnc3cnc(/C=C(\O)c4cnccn4)nc31)[C@H](O)[C@@H]2O
inhibition [1]: 20% | Ki (Adenosine receptor A3 [2]): 1480 nM | inhibition [3]: 14%

CNC(=O)[C@@]12C[C@@H]1[C@@H](n1cnc3c(OC)nc(C#Cc4ccc(Cl)s4)nc31)[C@H](O)[C@@H]2O
Ki (Adenosine receptor A1): 796 nM | inhibition [1]: 27%

CNC(=O)[C@@]12C[C@@H]1[C@@H](n1cnc3c(C)nc(C#Cc4ccc(C(C)(C)C)cc4)nc31)[C@H](O)[C@@H]2O
inhibition [1]: 15% | inhibition [3]: 16%
